Laboratory results reported in the M2OR odorant receptor database.

Experiments:
Settings in all cases: stereoisomer not certain
OR10G2 (Homo sapiens) = molecular target: T1, OR10G2 (Homo sapiens) (UniProt Q8NGC3)
T1 sequence (whole entry): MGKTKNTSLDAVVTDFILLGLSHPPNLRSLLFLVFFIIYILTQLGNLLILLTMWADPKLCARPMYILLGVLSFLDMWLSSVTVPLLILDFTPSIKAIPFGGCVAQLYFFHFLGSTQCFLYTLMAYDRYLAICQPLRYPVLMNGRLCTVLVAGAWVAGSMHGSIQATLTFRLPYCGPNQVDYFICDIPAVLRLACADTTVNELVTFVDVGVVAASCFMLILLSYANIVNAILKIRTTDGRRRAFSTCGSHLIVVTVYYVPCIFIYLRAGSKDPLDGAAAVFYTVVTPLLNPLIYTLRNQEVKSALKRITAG
Method in brief: (§1)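 Each entry records the cell line, G-protein, co-transfected protein and tags used. Methods varied with the source, often transient luciferase assays in mammalian cell lines. A receptor–molecule pair is called responsive (active) if the original authors judged its signal statistically different from baseline and non-responsive (inactive) otherwise.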

OR10G3 (Homo sapiens) = molecular target: T2, OR10G3 (Homo sapiens) (UniProt Q8NGC4)
T2 sequence (whole entry): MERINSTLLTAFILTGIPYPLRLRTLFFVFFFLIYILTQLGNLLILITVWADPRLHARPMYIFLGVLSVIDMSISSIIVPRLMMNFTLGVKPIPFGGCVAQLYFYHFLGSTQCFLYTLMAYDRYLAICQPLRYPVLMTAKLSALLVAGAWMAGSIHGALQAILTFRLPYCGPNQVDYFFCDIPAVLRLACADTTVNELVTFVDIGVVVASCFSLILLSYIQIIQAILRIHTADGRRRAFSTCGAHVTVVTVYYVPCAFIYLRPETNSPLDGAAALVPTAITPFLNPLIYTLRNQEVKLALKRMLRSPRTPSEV
Method in brief: as §1

OR10G4 (Homo sapiens) = molecular target: T3, OR10G4 (Homo sapiens) (UniProt Q8NGN3)
T3 sequence (whole entry): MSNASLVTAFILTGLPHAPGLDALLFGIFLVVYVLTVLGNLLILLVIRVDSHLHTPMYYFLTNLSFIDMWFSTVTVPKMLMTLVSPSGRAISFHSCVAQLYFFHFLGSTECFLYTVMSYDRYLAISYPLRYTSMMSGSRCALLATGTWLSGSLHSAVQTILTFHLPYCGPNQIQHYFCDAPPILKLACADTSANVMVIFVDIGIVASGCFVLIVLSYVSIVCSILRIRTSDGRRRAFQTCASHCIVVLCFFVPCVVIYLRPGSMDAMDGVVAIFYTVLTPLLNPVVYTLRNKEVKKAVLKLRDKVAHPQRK
Method in brief: as §1

OR10G6 (Homo sapiens) = molecular target: T4, OR10G6 (Homo sapiens) (UniProt Q8NH81)
T4 sequence (whole entry): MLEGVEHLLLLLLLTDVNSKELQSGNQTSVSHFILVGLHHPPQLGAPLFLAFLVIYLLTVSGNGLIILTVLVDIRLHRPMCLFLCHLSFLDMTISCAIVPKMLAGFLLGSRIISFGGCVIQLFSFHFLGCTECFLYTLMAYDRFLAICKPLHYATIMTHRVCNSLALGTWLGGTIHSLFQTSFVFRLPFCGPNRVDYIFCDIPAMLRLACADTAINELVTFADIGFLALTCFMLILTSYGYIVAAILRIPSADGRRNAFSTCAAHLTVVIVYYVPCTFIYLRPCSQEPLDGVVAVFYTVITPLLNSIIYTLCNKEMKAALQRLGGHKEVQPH
Method in brief: as §1

OR10G7 (Homo sapiens) = molecular target: T5, OR10G7 (Homo sapiens) (UniProt Q8NGN6)
T5 sequence (whole entry): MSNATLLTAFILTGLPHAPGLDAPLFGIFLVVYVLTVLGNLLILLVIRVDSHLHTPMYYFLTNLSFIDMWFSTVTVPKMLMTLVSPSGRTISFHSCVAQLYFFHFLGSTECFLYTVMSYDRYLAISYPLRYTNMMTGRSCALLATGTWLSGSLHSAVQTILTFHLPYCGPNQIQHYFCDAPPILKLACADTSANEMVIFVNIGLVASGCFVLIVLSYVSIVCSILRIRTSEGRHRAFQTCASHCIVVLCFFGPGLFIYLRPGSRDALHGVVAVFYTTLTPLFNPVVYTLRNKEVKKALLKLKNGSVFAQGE
Method in brief: as §1

OR10G8 (Homo sapiens) = molecular target: T6, OR10G8 (Homo sapiens) (UniProt Q8NGN5)
T6 sequence (whole entry): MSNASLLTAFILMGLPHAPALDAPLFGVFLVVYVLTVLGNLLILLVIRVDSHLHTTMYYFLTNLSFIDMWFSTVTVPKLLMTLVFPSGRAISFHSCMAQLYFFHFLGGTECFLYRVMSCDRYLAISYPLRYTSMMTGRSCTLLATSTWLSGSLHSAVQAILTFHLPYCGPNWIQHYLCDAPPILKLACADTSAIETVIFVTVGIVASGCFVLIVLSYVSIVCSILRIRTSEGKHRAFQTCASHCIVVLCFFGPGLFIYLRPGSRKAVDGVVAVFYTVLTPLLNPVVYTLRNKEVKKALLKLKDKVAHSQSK
Method in brief: as §1

OR10G9 (Homo sapiens) = molecular target: T7, OR10G9 (Homo sapiens) (UniProt Q8NGN4)
T7 sequence (whole entry): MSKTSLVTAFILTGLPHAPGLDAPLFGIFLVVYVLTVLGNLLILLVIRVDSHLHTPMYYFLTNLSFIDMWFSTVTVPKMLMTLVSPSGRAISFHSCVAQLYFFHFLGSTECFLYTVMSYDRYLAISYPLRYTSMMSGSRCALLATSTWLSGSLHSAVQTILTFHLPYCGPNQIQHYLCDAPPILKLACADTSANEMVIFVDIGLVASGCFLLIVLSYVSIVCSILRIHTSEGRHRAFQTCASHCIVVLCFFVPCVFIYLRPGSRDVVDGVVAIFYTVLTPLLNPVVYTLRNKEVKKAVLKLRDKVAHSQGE
Method in brief: as §1

OR10H1 (Homo sapiens) = molecular target: T8, OR10H1 (Homo sapiens) (UniProt Q9Y4A9)
T8 sequence (whole entry): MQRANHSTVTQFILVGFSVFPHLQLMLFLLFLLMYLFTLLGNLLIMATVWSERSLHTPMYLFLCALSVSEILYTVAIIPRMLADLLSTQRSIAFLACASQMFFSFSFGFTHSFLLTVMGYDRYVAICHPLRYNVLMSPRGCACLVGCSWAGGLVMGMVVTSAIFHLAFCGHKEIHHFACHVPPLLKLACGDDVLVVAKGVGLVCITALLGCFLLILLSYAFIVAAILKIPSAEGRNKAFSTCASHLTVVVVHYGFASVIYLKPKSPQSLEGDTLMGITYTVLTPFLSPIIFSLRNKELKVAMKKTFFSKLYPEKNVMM
Method in brief: as §1

OR10H2 (Homo sapiens) = molecular target: T9, OR10H2 (Homo sapiens) (UniProt O60403)
T9 sequence (whole entry): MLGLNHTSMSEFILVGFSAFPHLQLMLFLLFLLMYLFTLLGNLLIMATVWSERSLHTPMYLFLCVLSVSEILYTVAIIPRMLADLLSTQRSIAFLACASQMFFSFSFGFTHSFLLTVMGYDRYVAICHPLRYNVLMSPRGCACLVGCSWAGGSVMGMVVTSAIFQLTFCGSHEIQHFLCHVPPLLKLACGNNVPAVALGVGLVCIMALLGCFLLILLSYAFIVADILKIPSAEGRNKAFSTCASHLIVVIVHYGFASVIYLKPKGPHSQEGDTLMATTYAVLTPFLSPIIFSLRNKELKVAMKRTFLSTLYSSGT
Method in brief: as §1

Measured: odorant receptor agonist call

CCCCCC(S)C(C)CO (centres undefined)
inactive: all assays above
